The values that follow come from ChEMBL document CHEMBL1139831, “The influence of modifications in imide fragment structure on 5-HT(1A) and 5-HT(7) receptor affinity and in vivo pharmacological properties of some new 1-(m-trifluoromethylphenyl)piperazines” (Bioorg Med Chem, 2007).

For assay [1], the system named is Rattus norvegicus. The experiment in a line: Effect on lower lip retraction in Wistar rat at 10 mg/kg. It is filed as functional. In a few lines:
(§1)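 Male Wistar rats (290–310 g) dosed ip in 1% Tween 80 (2 ml/kg), caged singly; lower lip retraction scored 15, 30 and 45 min after dosing as 0 (incisors not visible), 0.5 (partly) or 1 (completely visible), totals up to 3 per rat. n = 6 per group; one-way ANOVA followed by Dunnett's test.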

For assay [2], the target named is T1, 5-hydroxytryptamine receptor 1A (Rattus norvegicus, UniProt P19327).
T1 sequence (P19327 whole entry): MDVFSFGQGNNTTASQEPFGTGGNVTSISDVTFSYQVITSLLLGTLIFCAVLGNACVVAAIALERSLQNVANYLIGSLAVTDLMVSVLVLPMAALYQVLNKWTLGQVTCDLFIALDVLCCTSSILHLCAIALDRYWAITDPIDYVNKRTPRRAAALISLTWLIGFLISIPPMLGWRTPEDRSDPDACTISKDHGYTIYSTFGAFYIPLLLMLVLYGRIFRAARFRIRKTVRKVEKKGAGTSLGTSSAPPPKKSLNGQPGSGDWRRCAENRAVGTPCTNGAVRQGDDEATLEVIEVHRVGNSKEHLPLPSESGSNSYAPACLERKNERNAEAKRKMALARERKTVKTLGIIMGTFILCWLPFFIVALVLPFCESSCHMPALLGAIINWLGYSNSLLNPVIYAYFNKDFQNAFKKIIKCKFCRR
The experiment in a line: Displacement of [3H]8-OH-DPAT from 5HT1A in rat hippocampal membranes. The format is cell membranes, Hippocampus, Membrane. The essentials:
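Rat hippocampal membranes, [3H]-8-OH-DPAT as radioligand, 5-HT defining nonspecific binding. 7–9 drug concentrations run in triplicate, at least three separate experiments. Filtration through GF/B filters with three ice-cold buffer washes, scintillation counting. Ki from non-linear regression of binding isotherms via Cheng-Prusoff equation.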

The subject of assay [3] is Mus musculus. The experiment in a line: Antidepressant activity in Swiss Albino mouse assessed as immobility time during final 4 mins of 6 mins session at 10 mg/kg administered 30 mins before the test by forced-swimming test. The format is functional. In a few lines:
(§2)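 Male Albino Swiss mice (24–28 g), compound given ip in 1% aqueous Tween 80 (10 ml/kg), 30 min before test. Mouse placed singly in glass cylinder (25 cm high, 10 cm diameter) holding 6 cm water at 23–25 °C for 6 min; immobility (floating, only small head-keeping movements) timed over last 4 min. n = 9-10 per group; one-way ANOVA then Dunnett's test.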

The species entered for assay [4] is Mus musculus. The note with it: Swiss Albino, 5 mg/kg.
Assay [5] concerns Rattus norvegicus. The experiment in a line: Effect on 8-OH-DPAT-induced lower lip retraction in Wistar rat at 2.5 mg/kg. The format is functional.
Assay [6] is described as follows: Displacement of [3H]prazosin from adrenergic alpha1 receptor in rat cortical membranes. The format is cell membranes, Membrane. The essentials: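 Rat cortical membranes with [3H]-prazosin; phentolamine defines nonspecific binding. 7–9 drug concentrations in triplicate, at least three separate experiments; stopped by GF/B filtration with three ice-cold buffer washes, bound radioactivity by liquid scintillation counting; Ki from non-linear regression and Cheng-Prusoff equation.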

The species entered for assay [7] is Mus musculus. As to conditions: Swiss Albino, 10 mg/kg.
Assay [8] deals with Mus musculus. The experiment in a line: Antidepressant activity in Swiss Albino mouse assessed as immobility time during final 4 mins of 6 mins session at 5 mg/kg administered 30 mins before the test by forced-swimming test. The format is functional. The essentials:
as §2

For assay [9], the species on record is Mus musculus. The note with it: Swiss Albino, 10 mg/kg. The source holds these as a separate data set.
For assay [10], the species on record is Mus musculus. As to conditions: Swiss Albino, 10 mg/kg. This is another data set of the same source.
The subject of assay [11] is Mus musculus. The experiment in a line: Effect on locomotor activity in Swiss Albino mouse assessed as number of crossings in 6 mins at 5 mg/kg administered 30 mins before the test. The format is functional. The essentials: (§3)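 Male Albino Swiss mice (24–28 g) given compound ip (suspension in 1% aqueous Tween 80, 10 ml/kg). Animals housed singly in plastic cages in a multichannel photobeam activity monitor. Ambulation crossings counted over first 6 min and over 30-min session. n = 9-10/group; one-way ANOVA then Dunnett's test.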

In the next assay the target is D(2) dopamine receptor (Rattus norvegicus, UniProt P61169). The experiment in a line: Displacement of [3H]spiperone from dopamine D2 receptor in rat striatal membranes. The format is cell membranes, Membrane. In a few lines:
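Competition binding on rat striatal membranes using [3H]-spiperone, butaclamol for nonspecific binding; filtration through GF/B filters and scintillation counting. Run at two compound concentrations, each in triplicate, and affinity expressed as estimated Ki.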

Assay [12] is filed under the species Mus musculus. As to conditions: Swiss Albino, 5 mg/kg. This is another data set of the same source.
For assay [13], the species on record is Mus musculus. As to conditions: Swiss Albino, 10 mg/kg. The source holds these as a separate data set.
The test system of assay [14] is Mus musculus. The experiment in a line: Anxiolytic activity in Swiss Albino mouse assessed as number of punished crossings for 60 secs at 10 mg/kg administered 30 mins before the test by four-plate test. It is filed as functional. The essentials:
(§4)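 Male Albino Swiss mice (24–28 g), compound suspended in 1% aqueous Tween 80, given ip (10 ml/kg). Mouse placed in box with four metal floor plates, 15 s exploration, then floor electrified (120 V, 0.5 s) at each plate-to-plate crossing, no new shock for 3 s. Punished crossings counted over 60 s. n = 9-10/group; one-way ANOVA then Dunnett's test.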

For assay [15], the system named is Rattus norvegicus. The experiment in a line: Effect on lower lip retraction in Wistar rat at 2.5 mg/kg. The format is functional. The essentials: as §1
In assay [16] the test system is Mus musculus. The experiment in a line: Effect on locomotor activity in Swiss Albino mouse assessed as number of crossings in 30 mins at 10 mg/kg administered 30 mins before the test. It is filed as functional. The essentials:
(§5)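 Male Albino Swiss mice given compound ip (1% Tween 80, 10 ml/kg) 30 min before placement singly in plastic cages in a multichannel photobeam activity monitor; ambulation crossings counted over the first 6 min and over a 30 min session. n = 9-10 per group; ANOVA then Dunnett's test.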

The species named for assay [17] is Mus musculus. As to conditions: Swiss Albino, 10 mg/kg. This is another data set of the same source.
Assay [18] addresses 5-hydroxytryptamine receptor 7 (Homo sapiens, UniProt P34969). The experiment in a line: Displacement of [3H]5-CT from human 5HT7 expressed in HEK293 cells. It is filed as cell-based. In a few lines: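 HEK293 cells stably transfected with human 5-HT7(b) cDNA; membranes (10 µg protein) incubated 1 h at 37 °C in 50 mM Tris-HCl pH 7.4 with 4 mM MgCl2, 0.1 mM pargyline, 0.1% ascorbic acid, 0.5 nM [3H]-5-CT and 7–9 test concentrations in triplicate; 10 µM 5-HT defines nonspecific binding. GF/B filtration, scintillation counting; Ki via Cheng-Prusoff from ≥3 experiments.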

The species entered for assay [19] is Mus musculus. The note with it: Swiss Albino, 5 mg/kg. This is another data set of the same source.
The subject of assay [20] is Mus musculus. The experiment in a line: Effect on locomotor activity in Swiss Albino mouse assessed as number of crossings in 6 mins at 10 mg/kg administered 30 mins before the test. The format is functional. The essentials:
as §3

For assay [21], the species on record is Mus musculus. As to conditions: Swiss Albino, 10 mg/kg. The source holds these as a separate data set.
Assay [22] deals with Mus musculus. The experiment in a line: Effect on locomotor activity in Swiss Albino mouse assessed as number of crossings in 30 mins at 5 mg/kg administered 30 mins before the test. It is filed as functional. The essentials: as §5
For assay [23], the species on record is Mus musculus. The note with it: Swiss Albino, 5 mg/kg. This is another data set of the same source.
Assay [24] concerns Rattus norvegicus. The experiment in a line: Effect on lower lip retraction in Wistar rat at 5 mg/kg. The format is functional. The essentials: as §1
For assay [25], the system named is Mus musculus. The experiment in a line: Anxiolytic activity in Swiss Albino mouse assessed as number of punished crossings for 60 secs at 5 mg/kg administered 30 mins before the test by four-plate test. It is filed as functional. The essentials:
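Male Albino Swiss mice dosed ip (1% aqueous Tween 80, 10 ml/kg) 30 min beforehand. Opaque box floored with four metal plates; 15 s free exploration, then each plate-to-plate crossing triggers a 0.5 s, 120 V floor shock, with no new shock for 3 s if running continues. Punished crossings counted over 60 s; n = 9-10, ANOVA plus Dunnett's test.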

The test system of assay [26] is Mus musculus. The experiment in a line: Anxiolytic activity in Swiss Albino mouse assessed as number of punished crossings for 60 secs at 2.5 mg/kg administered 30 mins before the test by four-plate test. The format is functional. The essentials:
as §4

Assay [27] relates to Mus musculus. The experiment in a line: Anxiolytic activity in Swiss Albino mouse assessed as number of punished crossings for 60 secs at 1.25 mg/kg administered 30 mins before the test by four-plate test. It is filed as functional. In a few lines: as §4
Assay [28] relates to Mus musculus. The experiment in a line: Effect on locomotor activity in Swiss Albino mouse assessed as number of crossings in 30 mins at 20 mg/kg administered 30 mins before the test. The format is functional. The essentials:
as §5

Assay [29] deals with Mus musculus. The experiment in a line: Effect on locomotor activity in Swiss Albino mouse assessed as number of crossings in 6 mins at 20 mg/kg administered 30 mins before the test. It is filed as functional. The essentials: as §5
The test system of assay [30] is Mus musculus. The experiment in a line: Antidepressant activity in Swiss Albino mouse assessed as immobility time during final 4 mins of 6 mins session at 20 mg/kg administered 30 mins before the test by forced-swimming test. It is filed as functional. In a few lines: as §2

SMILES strings stand for the structures.

5-hydroxytryptamine receptor 7, sequence (P34969 whole entry): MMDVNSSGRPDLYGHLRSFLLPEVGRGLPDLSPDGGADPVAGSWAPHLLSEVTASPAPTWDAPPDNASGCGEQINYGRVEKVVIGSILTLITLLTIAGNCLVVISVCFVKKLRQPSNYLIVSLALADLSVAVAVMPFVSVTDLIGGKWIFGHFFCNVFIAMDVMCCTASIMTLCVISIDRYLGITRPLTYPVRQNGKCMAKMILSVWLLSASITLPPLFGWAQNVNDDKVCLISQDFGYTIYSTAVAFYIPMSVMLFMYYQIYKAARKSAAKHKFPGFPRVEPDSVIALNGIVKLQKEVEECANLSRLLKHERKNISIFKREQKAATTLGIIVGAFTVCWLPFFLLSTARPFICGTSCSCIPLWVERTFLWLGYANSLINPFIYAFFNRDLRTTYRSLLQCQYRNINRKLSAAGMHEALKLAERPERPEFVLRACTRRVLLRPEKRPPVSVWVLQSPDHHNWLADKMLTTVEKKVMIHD
D(2) dopamine receptor, sequence (P61169 whole entry): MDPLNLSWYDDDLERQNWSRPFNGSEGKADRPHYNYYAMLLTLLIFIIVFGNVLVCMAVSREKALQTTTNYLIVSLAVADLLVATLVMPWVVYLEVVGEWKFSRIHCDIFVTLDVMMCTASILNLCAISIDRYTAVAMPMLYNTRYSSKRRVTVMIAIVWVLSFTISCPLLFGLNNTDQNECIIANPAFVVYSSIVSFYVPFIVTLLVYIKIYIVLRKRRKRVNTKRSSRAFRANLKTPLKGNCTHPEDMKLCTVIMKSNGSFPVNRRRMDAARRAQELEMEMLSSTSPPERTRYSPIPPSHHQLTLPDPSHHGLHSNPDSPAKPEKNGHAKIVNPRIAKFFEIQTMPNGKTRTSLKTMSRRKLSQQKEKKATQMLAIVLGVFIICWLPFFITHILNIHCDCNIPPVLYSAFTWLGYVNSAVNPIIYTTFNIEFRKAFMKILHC

As to `O=C1CCCC(=O)N1CCCCN1CCN(c2cccc(C(F)(F)F)c2)CC1`, the Activity with Rattus norvegicus [1] is 2.8; with Mus musculus [3], 196.7 s; with Rattus norvegicus [5], 2.2; with Mus musculus [8], 183.9 s; with Mus musculus [11] it was 217.1; with Mus musculus [14], 5.2. Also, the Activity in the assay on Rattus norvegicus [15] is recorded as 1.6; in the assay with Mus musculus [16] it was 179.3; in the assay with Mus musculus [20] it was 16.3; in the assay on Mus musculus [22], 526.2; with Rattus norvegicus [24] it was 2.6; with Mus musculus [25], 5.8. The Activity in the assay on Mus musculus [26] stood at 4.3. The Ki in assay [2] was 0.003 µM; in [6], 0.101 µM; at D(2) dopamine receptor, > 5 µM; in assay [18], 0.021 µM. The deltaT is -0.4 °C in the assay listed under Mus musculus [4]; -0.8 °C in the assay listed under Mus musculus [7]; -1 °C in the assay filed under Mus musculus [9]; -0.9 °C in the assay listed under Mus musculus [10]; -0.4 °C in the assay listed under Mus musculus [12]; -1.1 °C in the assay filed under Mus musculus [13]. For the same compound, the deltaT is -1 °C in the assay listed under Mus musculus [17], -0.1 °C in the assay filed under Mus musculus [19], -1.3 °C in the assay listed under Mus musculus [21] and -0.5 °C in the assay filed under Mus musculus [23].
For the compound `CN1C(=O)CN=C(c2ccccc2)c2cc(Cl)ccc21` [DIAZEPAM], the Activity in the assay with Mus musculus [27] worked out at 5.5; in the assay with Mus musculus [25], 6.7; in the assay on Mus musculus [26], 6.8.
For `CN(C)CCCN1c2ccccc2CCc2ccccc21` [IMIPRAMINE], the Activity in the assay with Mus musculus [28] amounted to 625.3; in the assay on Mus musculus [3] it was 149.1 s; in the assay on Mus musculus [29], 314.9; with Mus musculus [16] it was 876.8; in the assay on Mus musculus [30], 107.8 s.
